In ChEMBL document CHEMBL2040715, “Discovery of a Potent HIV Integrase Inhibitor that Leads to a Prodrug with Significant anti-HIV Activity” (ACS Med Chem Lett, 2011):

system: not listed separately; assay: Cytotoxicity against PBMC; assay type: cell-based; conditions: human

Compound | CC50
O=C(/C=C(\O)c1nc[nH]n1)c1ccc(Cc2ccc(F)cc2)o1 [S-1360] | 110 µM

molecular target: Human immunodeficiency virus type 1 integrase (Human immunodeficiency virus 1, UniProt Q7ZJM1); assay: Inhibition of HIV1 integrase-mediated strand transfer; conditions: not given
Sequence (Q7ZJM1 whole entry): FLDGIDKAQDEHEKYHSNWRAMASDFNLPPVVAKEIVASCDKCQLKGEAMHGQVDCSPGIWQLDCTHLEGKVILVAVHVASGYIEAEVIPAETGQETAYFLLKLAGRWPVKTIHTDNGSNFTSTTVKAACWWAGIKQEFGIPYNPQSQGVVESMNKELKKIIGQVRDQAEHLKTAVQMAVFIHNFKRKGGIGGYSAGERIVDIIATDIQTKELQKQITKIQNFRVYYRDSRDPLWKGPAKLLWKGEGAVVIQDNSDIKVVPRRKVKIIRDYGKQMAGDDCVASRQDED

Compound | IC50
O=C(O)/C(O)=C/C(=O)c1cc(Cc2ccccc2)cn(Cc2ccccc2)c1=O | 0.07 µM
CC(C)OC(=O)/C(O)=C/C(=O)c1cc(Cc2ccc(F)cc2F)cn(Cc2ccccc2F)c1=O | > 0.475 µM

system: Human immunodeficiency virus 1; assay: Antiviral activity against HIV1 infected in MAGI cells by beta-galactosidase reporter gene assay; assay type: functional, organism-based; conditions: Human immunodeficiency virus 1, MAGI
Outline: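 HIV-1 infection of MAGI cells, with raltegravir as the MOI-sensitive positive control validating each run. EC50 and EC90 were determined.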

EC50 | Compound
0.8 µM | O=C(O)/C(O)=C/C(=O)c1cc(Cc2ccc(F)cc2)cn(Cc2ccc(F)cc2)c1=O
0.7 µM | O=C(O)/C(O)=C/C(=O)c1cc(Cc2ccc(F)cc2)cn(Cc2cccc(F)c2F)c1=O
1 µM | O=C(O)/C(O)=C/C(=O)c1cc(Cc2ccc(F)cc2)cn(Cc2cccc(F)c2)c1=O
1.9 µM | O=C(O)/C(O)=C/C(=O)c1cc(Cc2cccc(Cl)c2)cn(Cc2ccccc2F)c1=O
2.4 µM | O=C(O)/C(O)=C/C(=O)c1cc(Cc2cccc(Cl)c2F)cn(Cc2cccc(Cl)c2F)c1=O
1.3 µM | Cc1cc(F)ccc1Cc1cc(C(=O)/C=C(\O)C(=O)O)c(=O)n(Cc2ccccc2)c1
1.4 µM | O=C(O)/C(O)=C/C(=O)c1cc(Cc2ccc(F)c(Cl)c2)cn(Cc2ccc(F)cc2F)c1=O
0.8 µM | O=C(O)/C(O)=C/C(=O)c1cc(Cc2ccccc2F)cn(Cc2cccc(F)c2F)c1=O
0.6 µM | O=C(O)/C(O)=C/C(=O)c1cc(Cc2ccc(F)cc2F)cn(Cc2ccc(F)cc2)c1=O
0.7 µM | O=C(O)/C(O)=C/C(=O)c1cc(Cc2ccccc2F)cn(Cc2ccccc2F)c1=O
1.4 µM | O=C(O)/C(O)=C/C(=O)c1cc(Cc2ccc(F)cc2)cn(Cc2c(F)cccc2F)c1=O
> 5 µM | O=C(O)/C(O)=C/C(=O)c1cc(Cc2cccc(C(=O)O)c2)cn(Cc2ccccc2)c1=O
1.5 µM | O=C(O)/C(O)=C/C(=O)c1cc(Cc2ccccc2)cn(Cc2c(F)cccc2F)c1=O
0.6 µM | O=C(O)/C(O)=C/C(=O)c1cc(Cc2ccccc2)cn(Cc2ccc(F)c(Cl)c2F)c1=O
1.9 µM | O=C(O)/C(O)=C/C(=O)c1cc(Cc2ccccc2F)cn(Cc2cccc(F)c2)c1=O
1.3 µM | Cc1cc(F)ccc1Cc1cc(C(=O)/C=C(\O)C(=O)O)c(=O)n(Cc2ccccc2F)c1
1.2 µM | O=C(O)/C(O)=C/C(=O)c1cc(Cc2cccc(Cl)c2)cn(Cc2ccc(F)c(Cl)c2)c1=O
> 5 µM | O=C(O)/C(O)=C/C(=O)c1cc(Cc2ccc(F)c(Cl)c2)cn(Cc2ccc(F)cc2)c1=O
0.8 µM | O=C(O)/C(O)=C/C(=O)c1cc(Cc2ccccc2Cl)cn(Cc2ccc(F)cc2F)c1=O
1.6 µM | Cc1ccc(Cn2cc(Cc3ccc(F)cc3)cc(C(=O)/C=C(\O)C(=O)O)c2=O)cc1
0.9 µM | Cc1cccc(Cn2cc(Cc3ccccc3F)cc(C(=O)/C=C(\O)C(=O)O)c2=O)c1
0.7 µM | O=C(O)/C(O)=C/C(=O)c1cc(Cc2ccc(F)cc2)cn(Cc2ccccc2F)c1=O
1.2 µM | O=C(O)/C(O)=C/C(=O)c1cc(Cc2ccc(F)cc2)cn(Cc2cccc(Cl)c2)c1=O
0.7 µM | Cc1ccc(Cn2cc(Cc3ccccc3F)cc(C(=O)/C=C(\O)C(=O)O)c2=O)cc1
5.1 µM | O=C(O)/C(O)=C/C(=O)c1cc(Cc2ccc(F)c(Cl)c2)cn(Cc2c(F)cccc2F)c1=O
0.7 µM | O=C(O)/C(O)=C/C(=O)c1cc(Cc2ccccc2)cn(Cc2cccc(Cl)c2F)c1=O
1.4 µM | Cc1cccc(Cc2cc(C(=O)/C=C(\O)C(=O)O)c(=O)n(Cc3cccc(Cl)c3F)c2)c1
2 µM | O=C(O)/C(O)=C/C(=O)c1cc(Cc2ccccc2)cn(Cc2cccc(F)c2)c1=O

EC50 | Compound
0.7 µM | O=C(O)/C(O)=C/C(=O)c1cc(Cc2ccccc2F)cn(Cc2cccc(Cl)c2)c1=O
0.8 µM | O=C(O)/C(O)=C/C(=O)c1cc(Cc2ccccc2F)cn(Cc2ccc(F)cc2)c1=O
1 µM | Cc1cc(F)ccc1Cc1cc(C(=O)/C=C(\O)C(=O)O)c(=O)n(Cc2ccc(F)cc2)c1
0.9 µM | O=C(O)/C(O)=C/C(=O)c1cc(Cc2ccccc2)cn(Cc2cccc(F)c2F)c1=O
1.4 µM | O=C(O)/C(O)=C/C(=O)c1cc(Cc2cccc(Cl)c2)cn(Cc2cccc(Cl)c2F)c1=O
0.8 µM | O=C(O)/C(O)=C/C(=O)c1cc(Cc2ccc(F)cc2F)cn(Cc2ccccc2)c1=O
2.2 µM | O=C(O)/C(O)=C/C(=O)c1cc(Cc2ccc(F)c(Cl)c2)cn(Cc2ccccc2F)c1=O
1.1 µM | O=C(O)/C(O)=C/C(=O)c1cc(Cc2cccc(Cl)c2)cn(Cc2cccc(Cl)c2)c1=O
1 µM | O=C(O)/C(O)=C/C(=O)c1cc(Cc2ccccc2)cn(Cc2ccc(F)cc2)c1=O
0.6 µM | O=C(O)/C(O)=C/C(=O)c1cc(Cc2ccccc2)cn(Cc2ccc(F)cc2F)c1=O
0.7 µM | Cc1cccc(Cn2cc(Cc3ccc(F)cc3F)cc(C(=O)/C=C(\O)C(=O)O)c2=O)c1
0.6 µM | O=C(O)/C(O)=C/C(=O)c1cc(Cc2ccccc2F)cn(Cc2ccc(F)cc2F)c1=O
0.8 µM | O=C(O)/C(O)=C/C(=O)c1cc(Cc2ccccc2)cn(Cc2ccc(F)c(Cl)c2)c1=O
2.5 µM | O=C(O)/C(O)=C/C(=O)c1cc(Cc2cccc(Cl)c2)cn(Cc2ccc(Cl)cc2)c1=O
0.9 µM | O=C(O)/C(O)=C/C(=O)c1cc(Cc2ccccc2)cn(Cc2cc(Cl)ccc2F)c1=O
> 5 µM | COc1ccc(Cc2cc(C(=O)/C=C(\O)C(=O)O)c(=O)n(Cc3ccc(OC)cc3)c2)cc1
1.4 µM | O=C(O)/C(O)=C/C(=O)c1cc(Cc2cccc(Cl)c2)cn(Cc2ccc(F)cc2)c1=O
0.046 µM | CC(C)OC(=O)/C(O)=C/C(=O)c1cc(Cc2ccc(F)cc2F)cn(Cc2ccc(F)cc2F)c1=O
0.9 µM | O=C(O)/C(O)=C/C(=O)c1cc(Cc2ccccc2)cn(Cc2ccccc2F)c1=O
2.2 µM | Cc1cccc(Cn2cc(Cc3ccc(F)c(Cl)c3)cc(C(=O)/C=C(\O)C(=O)O)c2=O)c1
1.1 µM | N#Cc1ccc(Cn2cc(Cc3ccccc3F)cc(C(=O)/C=C(\O)C(=O)O)c2=O)cc1
2.4 µM | O=C(O)/C(O)=C/C(=O)c1cc(Cc2ccc(F)c(Cl)c2)cn(Cc2ccc(F)c(Cl)c2)c1=O
0.3 µM | O=C(O)/C(O)=C/C(=O)c1cc(Cc2ccc(F)cc2F)cn(Cc2ccc(F)cc2F)c1=O
1.8 µM | COc1ccc(Cn2cc(Cc3ccccc3)cc(C(=O)/C=C(\O)C(=O)O)c2=O)cc1
1.5 µM | O=C(O)/C(O)=C/C(=O)c1cc(Cc2cccc(Cl)c2F)cn(Cc2cccc(Cl)c2)c1=O
> 5 µM | Cc1ccc(Cn2cc(Cc3ccc(F)c(Cl)c3)cc(C(=O)/C=C(\O)C(=O)O)c2=O)cc1
2.5 µM | Cc1ccc(Cn2cc(Cc3cccc(Cl)c3)cc(C(=O)/C=C(\O)C(=O)O)c2=O)cc1

Compound | EC50
O=C(O)/C(O)=C/C(=O)c1cc(Cc2ccccc2)cn(Cc2ccccc2)c1=O | 2.1 µM
CC(C)OC(=O)/C(O)=C/C(=O)c1cc(Cc2ccc(F)cc2F)cn(Cc2ccccc2F)c1=O | 0.009 µM

system: not listed separately; assay: Therapeutic index, ratio of CC50 for human MAGI cells to EC50 for HIV1; assay type: cell-based; conditions: not given

Compound | Ratio CC50/EC50
CC(C)OC(=O)/C(O)=C/C(=O)c1cc(Cc2ccc(F)cc2F)cn(Cc2ccccc2F)c1=O | 15000

system: not listed separately; assay: Cytotoxicity against human MAGI cells by MTS assay; assay type: cell-based; conditions: not given

Compound | CC50 | CC90
CC(C)OC(=O)/C(O)=C/C(=O)c1cc(Cc2ccc(F)cc2F)cn(Cc2ccccc2F)c1=O | 135 µM | > 200 µM

system: Human immunodeficiency virus 1; assay: Antiviral activity against HIV1 infected in human MT4 cells; conditions: Human immunodeficiency virus 1, MT4

EC50 | Compound
1 µM | O=C(O)C(=O)CC(=O)c1cccn1Cc1ccc(F)cc1
